How the values were obtained:
[1] = molecular target: T1, human TLR7 (Homo sapiens, UniProt Q9NYK1); assay: HEK293-hTLR7 NFκB SEAP reporter assay; type: cell-based; conditions: comparator 1b
T1 sequence (Q9NYK1 27-1049): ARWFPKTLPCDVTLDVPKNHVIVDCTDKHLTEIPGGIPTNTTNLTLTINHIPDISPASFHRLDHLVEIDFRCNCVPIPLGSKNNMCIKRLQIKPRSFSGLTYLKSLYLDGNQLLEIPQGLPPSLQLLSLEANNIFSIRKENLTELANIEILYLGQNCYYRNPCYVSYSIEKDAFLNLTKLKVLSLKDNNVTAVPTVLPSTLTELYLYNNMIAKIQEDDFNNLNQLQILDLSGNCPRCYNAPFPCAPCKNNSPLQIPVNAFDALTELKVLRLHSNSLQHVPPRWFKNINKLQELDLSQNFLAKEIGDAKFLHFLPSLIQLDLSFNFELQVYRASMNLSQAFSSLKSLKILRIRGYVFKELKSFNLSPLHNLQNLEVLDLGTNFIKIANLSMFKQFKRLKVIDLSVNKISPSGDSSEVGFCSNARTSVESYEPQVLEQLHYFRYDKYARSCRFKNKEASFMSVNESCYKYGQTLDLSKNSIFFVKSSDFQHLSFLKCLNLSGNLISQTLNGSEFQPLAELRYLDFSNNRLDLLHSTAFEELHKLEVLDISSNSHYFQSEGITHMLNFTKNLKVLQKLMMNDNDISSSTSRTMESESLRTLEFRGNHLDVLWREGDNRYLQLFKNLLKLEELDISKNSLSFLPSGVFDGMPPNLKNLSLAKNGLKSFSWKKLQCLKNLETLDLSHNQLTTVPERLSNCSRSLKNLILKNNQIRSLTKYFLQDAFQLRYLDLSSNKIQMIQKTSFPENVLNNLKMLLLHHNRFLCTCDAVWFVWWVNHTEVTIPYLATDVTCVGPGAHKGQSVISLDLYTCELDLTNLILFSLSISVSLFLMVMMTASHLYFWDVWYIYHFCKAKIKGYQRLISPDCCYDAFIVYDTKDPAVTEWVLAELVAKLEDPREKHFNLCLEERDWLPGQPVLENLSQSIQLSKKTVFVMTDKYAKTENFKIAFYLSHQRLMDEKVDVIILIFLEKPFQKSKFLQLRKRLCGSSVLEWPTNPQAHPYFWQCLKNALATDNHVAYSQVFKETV

[2] = system: human PBMCs; assay: TNFα induction from human PBMCs; type: cell-based; conditions: hPBMCs, in the dose range evaluated
Outline: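 Donor PBMCs from healthy human whole blood were isolated on a Ficoll-Hypaque 1.077 gradient and plated at 0.5 × 10^6 cells/well in RPMI-1640 with pen/strep/glutamine and 10% heat-inactivated FBS. Test compounds (stocks 3–5 mg/mL in 2% glycerol–10% DMSO/water) were added at increasing concentrations for 24 h. Supernatant TNFα and IFNα were measured by ELISA. MEC is the lowest tested dose inducing cytokine. Values come from one of three donors.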

Row | Compound | fold less active (hTLR7) than 1b [1] [fold] | TNFα induction [2]
1 | CCCCOc1nc(N)c2[nH]c(=O)n(CCN3CCNCC3)c2n1.Cl [Compound 7a, 6-Amino-2-butoxy-9-(4-piperazinyl)ethyl-7,9-dihydro-8H-purin-8-one Hydrochloride] | 12 | 
2 | CCCCOc1nc(N)c2[nH]c(=O)n(C3CNC3)c2n1.Cl [Compound 3a, 6-Amino-2-butoxy-9-(3-azetidinyl)-7,9-dihydro-8H-purin-8-one Hydrochloride] |  | did not induce measurable TNFα
